According to ChEMBL document CHEMBL2412964, “Discovery of novel tetrahydro-pyrazolo [4,3-c] pyridines for the treatment of neuropathic pain: synthesis and neuropharmacology” (Eur J Med Chem, 2013):

How the values were obtained:
Rattus norvegicus [1] = assay: Antinociceptive activity in Wistar rat partial sciatic nerve ligation model assessed as reversal of mechanical allodynia at 100 mg/kg, ip after 30 mins (reference value: 2.9 +/- 0.3%); format: functional; conditions: route intraperitoneal
Rattus norvegicus [2] = assay: Antinociceptive activity in Wistar rat chronic constriction injury model assessed as reversal of tactile allodynia at 100 mg/kg, ip after 30 mins (reference value: 3.4 +/- 0.8%); format: functional; conditions: route intraperitoneal
Rattus norvegicus [3] = assay: Antinociceptive activity in Wistar rat chronic constriction injury model assessed as reversal of mechanical allodynia at 100 mg/kg, ip after 30 mins (reference value: 4.7 +/- 2.1%); format: functional; conditions: route intraperitoneal
Rattus norvegicus [4] = assay: Antinociceptive activity in Wistar rat partial sciatic nerve ligation model assessed as reversal of spontaneous pain response at 100 mg/kg, ip after 30 mins (reference value: 3.2 +/- 0.3%); format: functional; conditions: route intraperitoneal
Rattus norvegicus [5] = assay: Antinociceptive activity in Wistar rat partial sciatic nerve ligation model assessed as reversal of spontaneous pain response at 100 mg/kg, ip after 120 mins (reference value: 1.2 +/- 0.1%); format: functional; conditions: route intraperitoneal
Rattus norvegicus [6] = assay: Antinociceptive activity in Wistar rat chronic constriction injury model assessed as reversal of spontaneous pain response at 100 mg/kg, ip after 120 mins (reference value: 4.5 +/- 0.2%); format: functional; conditions: route intraperitoneal
Rattus norvegicus [7] = assay: Antinociceptive activity in Wistar rat partial sciatic nerve ligation model assessed as reversal of tactile allodynia at 100 mg/kg, ip after 60 mins (reference value: 12.5 +/- 1.2%); format: functional; conditions: route intraperitoneal
Rattus norvegicus [8] = assay: Antinociceptive activity in Wistar rat chronic constriction injury model assessed as reversal of spontaneous pain response at 100 mg/kg, ip after 60 mins (reference value: 4.6 +/- 0.6%); format: functional; conditions: route intraperitoneal
Rattus norvegicus [9] = assay: Antinociceptive activity in Wistar rat partial sciatic nerve ligation model assessed as reversal of spontaneous pain response at 100 mg/kg, ip after 60 mins (reference value: 2.9 +/- 0.3%); format: functional; conditions: route intraperitoneal
Rattus norvegicus [10] = assay: Antinociceptive activity in Wistar rat chronic constriction injury model assessed as reversal of cold allodynia at 100 mg/kg, ip after 30 mins (reference value: 0.6 +/- 2.7%); format: functional; conditions: route intraperitoneal
Rattus norvegicus [11] = assay: Antinociceptive activity in Wistar rat partial sciatic nerve ligation model assessed as reversal of cold allodynia at 100 mg/kg, ip after 30 mins (reference value: 4.1 +/- 1.0%); format: functional; conditions: route intraperitoneal
Rattus norvegicus [12] = assay: Antinociceptive activity in Wistar rat chronic constriction injury model assessed as reversal of spontaneous pain response at 100 mg/kg, ip after 30 mins (reference value: 8.9 +/- 4.6%); format: functional; conditions: route intraperitoneal
Rattus norvegicus [13] = assay: Antinociceptive activity in Wistar rat chronic constriction injury model assessed as reversal of cold allodynia at 100 mg/kg, ip after 60 mins (reference value: 6.3 +/- 1.9%); format: functional; conditions: route intraperitoneal
Rattus norvegicus [14] = assay: Antinociceptive activity in Wistar rat partial sciatic nerve ligation model assessed as reversal of cold allodynia at 100 mg/kg, ip after 60 mins (reference value: 2.5 +/- 0.3%); format: functional; conditions: route intraperitoneal
Rattus norvegicus [15] = assay: Antinociceptive activity in Wistar rat partial sciatic nerve ligation model assessed as reversal of mechanical allodynia at 100 mg/kg, ip after 120 mins (reference value: 2.9 +/- 0.3%); format: functional; conditions: route intraperitoneal
Rattus norvegicus [16] = assay: Antinociceptive activity in Wistar rat partial sciatic nerve ligation model assessed as reversal of tactile allodynia at 100 mg/kg, ip after 30 mins (reference value: 7.7 +/- 0.7%); format: functional; conditions: route intraperitoneal
Mus musculus [17] = assay: Neurotoxicity in Swiss albino mouse assessed as minimal motor impairment at 300 mg/kg after 0.5 hrs by rotarod test; format: toxicity, organism-based; set-up: dose 300 mg/kg; conditions: in vivo
Outline: (§1)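 Swiss albino mice of either sex, 20-25 g, dosed at 30, 100 and 300 mg/kg, three per group. Minimal motor impairment scored by rotarod at 0.5 and 4.0 h after dosing. Reported value is the lowest dose giving impairment in half or more of the mice.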

Rattus norvegicus [18] = assay: Antinociceptive activity in Wistar rat chronic constriction injury model assessed as reversal of tactile allodynia at 100 mg/kg, ip after 120 mins (reference value: 4.1 +/- 2.1%); format: functional; conditions: route intraperitoneal
Rattus norvegicus [19] = assay: Antinociceptive activity in Wistar rat chronic constriction injury model assessed as reversal of mechanical allodynia at 100 mg/kg, ip after 60 mins (reference value: 4.9 +/- 1.0%); format: functional; conditions: route intraperitoneal
Rattus norvegicus [20] = assay: Antinociceptive activity in Wistar rat chronic constriction injury model assessed as reversal of cold allodynia at 100 mg/kg, ip after 120 mins (reference value: 5.4 +/- 1.9%); format: functional; conditions: route intraperitoneal
Mus musculus [21] = assay: Antinociceptive activity in Swiss albino mouse assessed as inhibition of formalin-induced flinching at 100 mg/kg administered 30 mins prior to test measured up to 5 mins relative to control; format: functional
Rattus norvegicus [22] = assay: Antinociceptive activity in Wistar rat chronic constriction injury model assessed as reversal of mechanical allodynia at 100 mg/kg, ip after 120 mins (reference value: 5.3 +/- 0.5%); format: functional; conditions: route intraperitoneal
Rattus norvegicus [23] = assay: Antinociceptive activity in Wistar rat partial sciatic nerve ligation model assessed as reversal of mechanical allodynia at 100 mg/kg, ip after 60 mins (reference value: 2.8 +/- 0.3%); format: functional; conditions: route intraperitoneal
Mus musculus [24] = assay: Antinociceptive activity in Swiss albino mouse assessed as inhibition of formalin-induced flinching at 100 mg/kg administered 30 mins prior to test measured for 10 to 30 mins relative to control; format: functional
Rattus norvegicus [25] = assay: Antinociceptive activity in Wistar rat chronic constriction injury model assessed as reversal of tactile allodynia at 100 mg/kg, ip after 60 mins (reference value: 1.3 +/- 0.3%); format: functional; conditions: route intraperitoneal
Rattus norvegicus [26] = assay: Antinociceptive activity in Wistar rat partial sciatic nerve ligation model assessed as reversal of cold allodynia at 100 mg/kg, ip after 120 mins (reference value: 1.5 +/- 0.5%); format: functional; conditions: route intraperitoneal
Mus musculus [27] = assay: Neurotoxicity in Swiss albino mouse assessed as minimal motor impairment at 300 mg/kg after 4 hrs by rotarod test; format: toxicity, organism-based; set-up: dose 300 mg/kg; conditions: in vivo; outline: as §1
Rattus norvegicus [28] = assay: Antinociceptive activity in Wistar rat partial sciatic nerve ligation model assessed as reversal of tactile allodynia at 100 mg/kg, ip after 120 mins relative to control; format: functional; conditions: route intraperitoneal
Mus musculus [29] = assay: Antinociceptive activity in Swiss albino mouse assessed as inhibition of acetic acid-induced writhing at 100 mg/kg administered 30 mins prior to acetic acid-challenge measured for 30 mins relative to control; format: functional
Outline: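 Swiss albino mice (20–25 g, either sex); writhing induced by i.p. 0.1 mL of 2.0% v/v acetic acid given half an hour after test compound dosing.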

Compound | Activity (Rattus norvegicus [1]) | Activity (Rattus norvegicus [2]) | Activity (Rattus norvegicus [3]) | Activity (Rattus norvegicus [4]) | Activity (Rattus norvegicus [5]) | Activity (Rattus norvegicus [6]) | Activity (Rattus norvegicus [7]) | Activity (Rattus norvegicus [8]) | Activity (Rattus norvegicus [9]) | Activity (Rattus norvegicus [10]) | Activity (Rattus norvegicus [11]) | Activity (Rattus norvegicus [12]) | Activity (Rattus norvegicus [13]) | Activity (Rattus norvegicus [14]) | Activity (Rattus norvegicus [15]) | Activity (Rattus norvegicus [16]) | Activity (Rattus norvegicus [18]) | Activity (Rattus norvegicus [19]) | Activity (Rattus norvegicus [20]) | Activity (Rattus norvegicus [22]) | other results
CCN1CCc2c(c(C)nn2C(=O)Nc2cc(C)ccc2F)C1 | 44.8% | 6.6% | 35.7% | 57.6% | 17.3% | 51.8% | 15.1% | 11% | 26.6% | 15% | 13% | 15% | 21.2% | 16% | 18.2% | 20.2% | 13.7% | 42.9% | 2.8% | 14.3% | Activity (Mus musculus [17]): Non-toxic; inhibition in vivo at 100 mg/kg (Mus musculus [21]): 5.2%; Activity (Rattus norvegicus [23]): 40.2%; inhibition in vivo at 100 mg/kg (Mus musculus [24]): 15%; Activity (Rattus norvegicus [25]): 9.9%; Activity (Rattus norvegicus [26]): 7.9%; Activity (Mus musculus [27]): Non-toxic; Activity (Rattus norvegicus [28]): 3.5%; inhibition in vivo at 100 mg/kg (Mus musculus [29]): 10.5%
CCN1CCc2c(c(C)nn2C(=O)Nc2cccc(C(F)(F)F)c2)C1 | 15.6% | 4.41% | 13.4% | 20.7% | 13.8% | 12.5% | 11.1% | 15.2% | 10.2% | 12.1% | 30.2% | 13.3% | 13.7% | 15.7% | 10.6% | 69.7% | 11.8% | 20.5% | 7% | 21.8% | Activity (Mus musculus [17]): Non-toxic; inhibition in vivo at 100 mg/kg (Mus musculus [21]): 4.4%; Activity (Rattus norvegicus [23]): 11.1%; inhibition in vivo at 100 mg/kg (Mus musculus [24]): 23.1%; Activity (Rattus norvegicus [25]): 11.8%; Activity (Rattus norvegicus [26]): 20.9%; Activity (Mus musculus [27]): Non-toxic; Activity (Rattus norvegicus [28]): 11.1%; inhibition in vivo at 100 mg/kg (Mus musculus [29]): 56.1%
CCN1CCc2c(c(C)nn2C(=O)Nc2ccc(Br)cc2)C1 | 50% | 57.7% | 83.3% | 56.7% | 41.3% | 63.6% | 58.3% | 65.1% | 60.8% | 67.4% | 59.7% | 73.9% | 38.1% | 43.7% | 40% | 58.3% | 57.7% | 66.7% | 32.6% | 61.1% | Activity (Mus musculus [17]): Non-toxic; inhibition in vivo at 100 mg/kg (Mus musculus [21]): 1.7%; Activity (Rattus norvegicus [23]): 70%; inhibition in vivo at 100 mg/kg (Mus musculus [24]): 81.6%; Activity (Rattus norvegicus [25]): 70.5%; Activity (Rattus norvegicus [26]): 41.5%; Activity (Mus musculus [27]): Non-toxic; Activity (Rattus norvegicus [28]): 29.2%; inhibition in vivo at 100 mg/kg (Mus musculus [29]): 59.7%
CCN1CCc2c(c(C)nn2C(=O)Nc2ccc(F)cc2F)C1 | 62.1% | 39.3% | 62.1% | 59.2% | 14.7% | 72.8% | 41.7% | 63.6% | 28.2% | 72.7% | 58.7% | 69.3% | 53.1% | 35.4% | 63.3% | 58.3% | 67% | 58.9% | 40.6% | 63.3% | Activity (Mus musculus [17]): Non-toxic; inhibition in vivo at 100 mg/kg (Mus musculus [21]): 7.8%; Activity (Rattus norvegicus [23]): 58.9%; inhibition in vivo at 100 mg/kg (Mus musculus [24]): 14.3%; Activity (Rattus norvegicus [25]): 69.6%; Activity (Rattus norvegicus [26]): 40%; Activity (Mus musculus [27]): Non-toxic; Activity (Rattus norvegicus [28]): 39.2%; inhibition in vivo at 100 mg/kg (Mus musculus [29]): 76.3%
CCN1CCc2c(c(C)nn2C(=O)Nc2ccc(Cl)cc2)C1 | 17.5% | 13.2% | 14.6% | 13.6% | 11% | 27.4% | 8.2% | 15% | 12.7% | 15.9% | 13.2% | 16.9% | 23% | 7.9% | 11.3% | 18.1% | 19.7% | 14.6% | 9.5% | 8.3% | Activity (Mus musculus [17]): Non-toxic; inhibition in vivo at 100 mg/kg (Mus musculus [21]): 1.7%; Activity (Rattus norvegicus [23]): 5%; inhibition in vivo at 100 mg/kg (Mus musculus [24]): 7.5%; Activity (Rattus norvegicus [25]): 8%; Activity (Rattus norvegicus [26]): 11%; Activity (Mus musculus [27]): Non-toxic; Activity (Rattus norvegicus [28]): 14.2%; inhibition in vivo at 100 mg/kg (Mus musculus [29]): 55.2%
NCC1(CC(=O)O)CCCCC1 [GABAPENTIN] | 86.2% | 35.4% | 92.9% | 92.9% | 82.4% | 88.8% | 56.1% | 91.2% | 94.2% | 58% | 54.1% | 71.2% | 42.9% | 58.2% | 55.8% | 43.1% | 50.7% | 78.6% | 35.6% | 75.7% | Activity (Rattus norvegicus [23]): 91.3%; Activity (Rattus norvegicus [25]): 59.4%; Activity (Rattus norvegicus [26]): 32.1%; Activity (Rattus norvegicus [28]): 58.5%
CCN1CCc2c(c(C(C)(C)C)nn2C(=O)Nc2cccc(C(F)(F)F)c2)C1 | 52.8% | 6.7% | 3.6% | 87.3% | 19.8% | 75.2% | 13% | 65.6% | 42.2% | 55.6% | 52.7% | 89.5% | 35% | 19.1% | 45.8% | 24.7% | 9.9% | 12.2% | 9.3% | 12.1% | Activity (Mus musculus [17]): Non-toxic; inhibition in vivo at 100 mg/kg (Mus musculus [21]): 2.6%; Activity (Rattus norvegicus [23]): 59.5%; inhibition in vivo at 100 mg/kg (Mus musculus [24]): 55.1%; Activity (Rattus norvegicus [25]): 13.7%; Activity (Rattus norvegicus [26]): 15%; Activity (Mus musculus [27]): Non-toxic; Activity (Rattus norvegicus [28]): 13%; inhibition in vivo at 100 mg/kg (Mus musculus [29]): 61.4%
